# According to ChEMBL document CHEMBL3877306, “Triazole Ureas Act as Diacylglycerol Lipase Inhibitors and Prevent Fasting-Induced Refeeding” (J Med Chem, 2017):
# The source made the active and inactive calls. The rule behind the calls is not given here.
# Columns and labels:
# [1] = target: T1, Monoacylglycerol lipase ABHD6 (Homo sapiens, UniProt Q9BV23); experiment: Inhibition of human ABHD6 using 2-AG as natural substrate by fluorescence based assay
# T1 sequence (Q9BV23 whole entry): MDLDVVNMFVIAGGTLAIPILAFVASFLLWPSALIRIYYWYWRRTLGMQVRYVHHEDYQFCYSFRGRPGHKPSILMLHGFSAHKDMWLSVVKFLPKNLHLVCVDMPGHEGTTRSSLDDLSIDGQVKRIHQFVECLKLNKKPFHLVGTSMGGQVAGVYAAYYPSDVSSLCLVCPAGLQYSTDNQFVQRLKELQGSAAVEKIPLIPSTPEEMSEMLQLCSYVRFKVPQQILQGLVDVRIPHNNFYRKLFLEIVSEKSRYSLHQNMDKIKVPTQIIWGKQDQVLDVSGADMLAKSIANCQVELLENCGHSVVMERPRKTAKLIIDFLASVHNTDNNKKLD
# Procedure, shortened: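 Coupled fluorescence assay: 2-AG hydrolysis detected via glycerol kinase, glycerol-3-phosphate oxidase and HRP (0.2 U/mL each), 0.125 mM ATP and 10 µM Amplifu Red. Conditions: 25 µM 2-AG, 0.5% acetonitrile, 5% DMSO, ABHD6 membrane protein 40 µg/mL final. n = 4.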
# [2] = target: T2, Diacylglycerol lipase-alpha (Mus musculus) (UniProt Q6WQJ1); experiment: (§1) Inhibition of MB064 probe binding to DAGLalpha in mouse brain membrane proteome preincubated for 30 mins followed by MB064 probe addition measured after 20 mins by gel-based competitive activity based protein profiling assay; format: cell membranes
# T2 sequence (whole entry): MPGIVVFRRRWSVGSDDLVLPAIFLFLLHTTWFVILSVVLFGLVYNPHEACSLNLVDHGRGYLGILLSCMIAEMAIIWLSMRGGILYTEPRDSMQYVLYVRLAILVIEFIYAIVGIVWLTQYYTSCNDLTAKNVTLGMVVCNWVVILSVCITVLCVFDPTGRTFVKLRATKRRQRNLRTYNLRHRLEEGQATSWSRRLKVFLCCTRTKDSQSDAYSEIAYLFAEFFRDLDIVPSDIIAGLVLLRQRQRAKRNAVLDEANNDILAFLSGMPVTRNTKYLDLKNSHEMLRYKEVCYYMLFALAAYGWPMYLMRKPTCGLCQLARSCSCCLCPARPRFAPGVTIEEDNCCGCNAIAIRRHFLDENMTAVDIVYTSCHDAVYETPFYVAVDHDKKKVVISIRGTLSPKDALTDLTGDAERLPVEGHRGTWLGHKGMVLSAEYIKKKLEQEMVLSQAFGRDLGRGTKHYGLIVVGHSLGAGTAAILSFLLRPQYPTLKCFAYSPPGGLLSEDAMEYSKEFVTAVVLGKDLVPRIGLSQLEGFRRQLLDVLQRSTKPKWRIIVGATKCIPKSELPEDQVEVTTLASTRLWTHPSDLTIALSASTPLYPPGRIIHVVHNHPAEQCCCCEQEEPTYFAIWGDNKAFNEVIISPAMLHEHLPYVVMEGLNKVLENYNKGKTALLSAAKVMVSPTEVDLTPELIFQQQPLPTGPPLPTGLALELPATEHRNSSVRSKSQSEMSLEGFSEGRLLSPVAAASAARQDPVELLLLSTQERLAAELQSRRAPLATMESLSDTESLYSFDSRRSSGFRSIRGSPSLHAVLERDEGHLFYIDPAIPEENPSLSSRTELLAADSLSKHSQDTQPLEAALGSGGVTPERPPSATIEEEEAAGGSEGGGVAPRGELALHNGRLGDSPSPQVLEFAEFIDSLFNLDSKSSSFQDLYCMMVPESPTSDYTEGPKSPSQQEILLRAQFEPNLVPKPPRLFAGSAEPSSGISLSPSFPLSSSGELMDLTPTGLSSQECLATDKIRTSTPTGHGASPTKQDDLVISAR
# Procedure, shortened: (§2)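 Mouse brain membrane proteome (2 mg/mL) preincubated with inhibitor or DMSO vehicle for 30 min at r.t., then labelled with MB064 at 250 nM final for 20 min at r.t. and quenched in Laemmli buffer. Fluorescent bands were quantified against vehicle set to 100%, and IC50 was taken from a variable-slope log(inhibitor) vs normalized response fit. n = 3.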
# [3] = target: T3, Diacylglycerol lipase-alpha (Mus musculus, UniProt Q6WQJ1); experiment: as §1; format: cell membranes; procedure, shortened: as §2
# T3 sequence (Q6WQJ1 whole entry): T2 sequence (whole entry)
# [4] = target: T4, Monoacylglycerol lipase ABHD6 (Mus musculus, UniProt Q8R2Y0); experiment: Inhibition of MB064 probe binding to ABHD6 in mouse brain membrane proteome preincubated for 30 mins followed by MB064 probe addition measured after 20 mins by gel-based competitive activity based protein profiling assay; format: cell membranes; procedure, shortened: as §2
# T4 sequence (Q8R2Y0 whole entry): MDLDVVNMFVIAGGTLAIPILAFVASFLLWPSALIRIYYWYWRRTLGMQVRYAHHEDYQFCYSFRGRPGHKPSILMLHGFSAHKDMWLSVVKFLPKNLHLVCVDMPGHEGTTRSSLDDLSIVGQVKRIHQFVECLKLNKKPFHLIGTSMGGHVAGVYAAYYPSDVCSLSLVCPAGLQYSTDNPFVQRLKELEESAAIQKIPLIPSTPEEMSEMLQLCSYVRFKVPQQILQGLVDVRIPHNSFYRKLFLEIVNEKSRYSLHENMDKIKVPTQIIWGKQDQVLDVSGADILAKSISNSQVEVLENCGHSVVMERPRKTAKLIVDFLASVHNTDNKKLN
# [5] = species on record: Mus musculus; experiment: Selectivity ratio of IC50 for ABHD6 in mouse brain membrane proteome to IC50 for DAGLalpha in mouse brain membrane proteome; format: cell membranes
# Procedure, shortened: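 Ratio of DAGLα and ABHD6 […] values, both from competitive gel ABPP in mouse brain membrane proteome. Inhibitor was preincubated 30 min at r.t., then MB064 (250 nM final) was added for 20 min. Band intensities were normalized to vehicle and fitted with a variable-slope curve. n = 3.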
# [6] = test system: Mus musculus; experiment: Inhibition of fasting-induced refeeding in 18 hrs fasted C57Bl/6J mouse at 50 mg/kg, ip administered as single dose 30 mins prior to refeeding measured up to 4 hrs; format: functional, organism-based
# [7] = test system: Mus musculus; experiment: Reduction in carbohydrate oxidation in 18 hrs fasted C57Bl/6J mouse model of fasting-induced refeeding at 50 mg/kg, ip administered as single dose 30 mins prior to refeeding measured after 20 mins; format: functional, organism-based
# [8] = test system: Mus musculus; experiment: Increase in fat oxidation in 18 hrs fasted C57Bl/6J mouse model of fasting-induced refeeding at 50 mg/kg, ip administered as single dose 30 mins prior to refeeding measured after 20 mins; format: functional, organism-based
# [9] = test system: Mus musculus; experiment: Toxicity in 18 hrs fasted C57Bl/6J mouse model of fasting-induced refeeding assessed as effect on locomotor activity at 50 mg/kg, ip administered as single dose 30 mins prior to refeeding measured after 24 hrs; format: organism-based; details: in vivo
# [10] = test system: Mus musculus; experiment: Ex vivo inhibition of FP-TAMRA probe binding to carboxylesterase in mouse liver at 3 to 50 mg/kg, ip after 4 hrs by gel-based competitive activity based protein profiling assay; format: functional, organism-based
structure (smiles),measurement,setting,value
C#CCO[C@@H]1CC[C@H](Cc2ccccc2)N(C(=O)n2ncc(C(O)(c3ccc(F)cc3)c3ccc(F)cc3)n2)C1,IC50,[1],2.51 nM
same,inhibition,[2],Dose-dependent effect
same,IC50,[3],0.631 nM
same,IC50,[4],79.4 nM
same,Ratio IC50,[5],126
same,inhibition,[6],Active
same,Activity,[7],Active
same,Activity,[8],Active
same,Activity,[9],Non-Toxic
same,inhibition,[10],Active
